From ChEMBL document CHEMBL5137048, “Design and synthesis of water-soluble prodrugs of rifabutin for intraveneous administration” (Eur J Med Chem, 2022)
Converted amounts (≈) assume the structure as drawn.

How the values were obtained:
[1] = Stability in human plasma assessed as compound remaining at 6 hrs by HPLC-MS analysis; type: ADME, cell-free; details: read-out: Stability
Acinetobacter baumannii [2] = test: Antibacterial activity against Acinetobacter baumannii HUMC1 assessed as inhibition of bacterial growth incubated for 20 hrs by microdilution assay; type: functional
Outline: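 Broth microdilution per CLSI against XDR A. baumannii HUMC1. Inoculum 5×10^5 CFU/mL in RPMI + 10% FCS, or in CAMHB + 50% human serum. Compounds tested as 2-fold dilutions from 32 µg/mL final. Plates incubated without shaking at 35 °C for 20 h. MIC read visually as the lowest concentration with no visible growth. Three independent replicates.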

[3] = Water solubility of compound in HCL by UPLC-MS analysis; type: physicochemical
Outline: (§1)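 Compounds were suspended at a nominal 10 or 50 mg/mL in PBS pH 7.4 or 26 mM HCl, vortexed, and mixed at 35 rpm for 24 h at RT. The mixture was centrifuged, the supernatant filtered and diluted 2000-fold in CH3CN, and analysed by UPLC-MS/MS (MRM). Solubility = AUC(buffer)/AUC(DMSO) × theoretical concentration.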

[4] = Water solubility of compound in PBS buffer at pH 7.4 by UPLC-MS analysis; type: physicochemical; outline: as §1
[5] = Cmax in CD-1 mouse at 5 mg/kg, iv measured at 5 to 24 hrs by LC-MS/MS analysis; type: ADME, organism-based; parameters: dose 5 mg/kg, route iv; details: in vivo
Outline: (§2)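 Female CD-1 (RjOrl:SWISS) mice, 8 weeks old at delivery, 9 per compound, given a single IV bolus into a lateral tail vein at 5 mL/kg. Basic compounds were dosed in 0.9% NaCl with 26 mM HCl, with 10% DMSO added for the parent drug; the phosphate prodrug was dosed in PBS pH 7.4. Retrobulbar blood was taken at 5, 15, 30 min and 1, 2, 4, 8, 12, 24 h. Plasma rifabutin was quantified by LC-MS/MS against a calibration curve, with griseofulvin as internal standard.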

Acinetobacter baumannii [6] = test: Antibacterial activity against Acinetobacter baumannii assessed as reduction in bacterial growth in CAMHB preincubated 6 hrs followed by human serum addition and measured after 20 hrs by microdilution assay; type: functional
Staphylococcus aureus [7] = test: Antibacterial activity against Staphylococcus aureus assessed assessed as reduction in bacterial growth in CAMHB in absence of human serum measured after 20 hrs by microdilution assay; type: functional
Outline: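 S. aureus USA300 UAMS-1625 in CAMHB without serum. CLSI broth microdilution, inoculum 5×10^5 CFU/mL, 2-fold dilutions from 32 µg/mL final. Plates held static at 35 °C for 20 h. MIC was the lowest concentration with no visible growth. Three independent replicates.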

Staphylococcus aureus [8] = test: Antibacterial activity against Staphylococcus aureus assessed as reduction in bacterial growth in CAMHB preincubated 6 hrs followed by human serum addition and measured after 20 hrs by microdilution assay; type: functional; details: time 26 hrs
Outline: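 S. aureus USA300 UAMS-1625 in CAMHB. Drug at 10-fold the 32 µg/mL top concentration was first preincubated in 100% human serum for 6 h, then serially diluted 2-fold and bacteria added (5×10^5 CFU/mL inoculum). Plates held static at 35 °C for 20 h. MIC read visually. Three independent replicates.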

[9] = Elimination half life in CD-1 mouse at 5 mg/kg, iv measured at 5 to 24 hrs by LC-MS/MS analysis; type: ADME, organism-based; details: in vivo, time lower 5 hrs, read-out: LambdaZ (converted); outline: as §2
[10] = AUC (0 to infinity) in CD-1 mouse at 5 mg/kg, iv measured at 5 to 24 hrs by LC-MS/MS analysis; type: ADME, organism-based; parameters: dose 5 mg/kg, route iv; details: in vivo; outline: as §2
[11] = AUC (0 to infinity) in CD-1 mouse at 6.5 mg/kg, iv measured at 5 to 24 hrs by LC-MS/MS analysis; type: ADME, organism-based; parameters: dose 6.5 mg/kg, route iv; details: in vivo; outline: as §2
[12] = Elimination half life in CD-1 mouse at 6.5 mg/kg, iv measured at 5 to 24 hrs by LC-MS/MS analysis; type: ADME, organism-based; details: in vivo, time lower 5 hrs, read-out: LambdaZ (converted); outline: as §2
[13] = Tmax in CD-1 mouse at 6.5 mg/kg, iv measured at 5 to 24 hrs by LC-MS/MS analysis; type: ADME, organism-based; details: in vivo, time lower 5 hrs; outline: as §2
[14] = Cmax in CD-1 mouse at 6.5 mg/kg, iv measured at 5 to 24 hrs by LC-MS/MS analysis; type: ADME, organism-based; parameters: time lower 5 hrs, dose 6.5 mg/kg, route iv; details: in vivo; outline: as §2
[15] = Chemical stability of compound by UPLC-MS/MS analysis; details: pH 7.4
[16] = Plasma concentration in CD-1 mouse at 6.5 mg/kg, iv measured after 24 hrs by LC-MS/MS analysis; type: ADME, organism-based; details: in vivo; outline: as §2
[17] = Plasma concentration in CD-1 mouse at 7 mg/kg, iv measured after 24 hrs by LC-MS/MS analysis; type: ADME, organism-based; details: in vivo; outline: as §2
[18] = AUC (0 to infinity) in CD-1 mouse at 7 mg/kg, iv measured at 5 to 24 hrs by LC-MS/MS analysis; type: ADME, organism-based; parameters: dose 7 mg/kg, route iv; details: in vivo; outline: as §2
[19] = Cmax in CD-1 mouse at 7 mg/kg, iv measured at 5 to 24 hrs by LC-MS/MS analysis; type: ADME, organism-based; parameters: dose 7 mg/kg, route iv; details: in vivo; outline: as §2
[20] = Tmax in CD-1 mouse at 7 mg/kg, iv measured at 5 to 24 hrs by LC-MS/MS analysis; type: ADME, organism-based; details: in vivo, time lower 5 hrs; outline: as §2
[21] = Elimination half life in CD-1 mouse at 7 mg/kg, iv measured at 5 to 24 hrs by LC-MS/MS analysis; type: ADME, organism-based; details: in vivo, time lower 5 hrs, read-out: LambdaZ (converted); outline: as §2

| remaining at 6 h [1] [%] | MIC (Acinetobacter baumannii [2]) [µg/mL] | solubility [3] [mg/mL] | solubility [4] [mg/mL] | MIC (Acinetobacter baumannii [6]) [µg/mL] | MIC (Staphylococcus aureus [7]) [µg/mL] | MIC (Staphylococcus aureus [8]) [µg/mL] | Stability [15] [%] | also measured | SMILES |
| --- | --- | --- | --- | --- | --- | --- | --- | --- | --- |
| 99 | > 32 | – | – | – | – | – | – | – | COCCC(=O)O[C@@H]1[C@@H](C)[C@@H](O)[C@@H](C)[C@H](OC(C)=O)[C@H](C)[C@@H](OC)/C=C/O[C@@]2(C)Oc3c(C)c(O)c4c(c3C2=O)C2NC3(CCN(CC(C)C)CC3)NC2=C(NC(=O)/C(C)=C\C=C\[C@@H]1C)C4=O (stereo partly specified) |
| – | 0.002 (≈ 0.00236 µM) | 17.7 (≈ 20900 µM) | 0.2 (≈ 236 µM) | 0.00025 (≈ 0.000295 µM) | 0.016 (≈ 0.0189 µM) | 0.03 (≈ 0.0354 µM) | – | Cmax [5]: 2200 ng/mL; half-life [9]: 3.4 h; AUC(0-inf) [10]: 6600 ng·h/mL | CO[C@H]1/C=C/O[C@@]2(C)Oc3c(C)c(O)c4c(c3C2=O)C2=NC3(CCN(CC(C)C)CC3)NC2=C(NC(=O)/C(C)=C\C=C\[C@H](C)[C@H](O)[C@@H](C)[C@@H](O)[C@@H](C)[C@H](OC(C)=O)[C@@H]1C)C4=O [RIFABUTIN] |
| – | – | 12.2 (≈ 11500 µM) | 0.7 (≈ 658 µM) | 0.001 (≈ 0.000941 µM) | 1 (≈ 0.941 µM) | 0.06 (≈ 0.0564 µM) | 101 | AUC(0-inf) [11]: 6700 ng·h/mL; half-life [12]: 3 h; Tmax [13]: 4.98 min; Cmax [14]: 1100 ng/mL; Drug uptake [16]: Active | CO[C@H]1/C=C/O[C@@]2(C)Oc3c(C)c(O)c4c(c3C2=O)C2NC3(CCN(CC(C)C)CC3)NC2=C(NC(=O)/C(C)=C\C=C\[C@H](C)[C@H](OC(=O)CN(C)C(=O)COC(=O)CN(C)C)[C@@H](C)[C@@H](O)[C@@H](C)[C@H](OC(C)=O)[C@@H]1C)C4=O (stereo partly specified) |
| – | – | – | 4.5 (≈ 3730 µM) | 0.001 (≈ 0.000828 µM) | 32 (≈ 26.5 µM) | 0.06 (≈ 0.0497 µM) | 101 | Drug uptake [17]: Active; AUC(0-inf) [18]: 8200 ng·h/mL; Cmax [19]: 2700 ng/mL; Tmax [20]: 4.98 min; half-life [21]: 2.9 h | CO[C@H]1/C=C/O[C@@]2(C)Oc3c(C)c(O)c4c(c3C2=O)C2NC3(CCN(CC(C)C)CC3)NC2=C(NC(=O)/C(C)=C\C=C\[C@H](C)[C@H](OC(=O)CN(C)C(=O)CNC(=O)OCc2ccc(OP(=O)(O)O)cc2)[C@@H](C)[C@@H](O)[C@@H](C)[C@H](OC(C)=O)[C@@H]1C)C4=O (stereo partly specified) |
| 2 | – | – | – | – | – | – | – | – | COCCC(=O)N1C2=C3NC(=O)/C(C)=C\C=C\[C@H](C)[C@H](O)[C@@H](C)[C@@H](O)[C@@H](C)[C@H](OC(C)=O)[C@H](C)[C@@H](OC)/C=C/O[C@@]4(C)Oc5c(C)c(O)c(c(c5C4=O)C2NC12CCN(CC(C)C)CC2)C3=O (stereo partly specified) |
| 86 | 0.06 (≈ 0.0631 µM) | – | – | – | – | – | – | – | COCCOC(=O)N1C2=C3NC(=O)/C(C)=C\C=C\[C@H](C)[C@H](O)[C@@H](C)[C@@H](O)[C@@H](C)[C@H](OC(C)=O)[C@H](C)[C@@H](OC)/C=C/O[C@@]4(C)Oc5c(C)c(O)c(c(c5C4=O)C2NC12CCN(CC(C)C)CC2)C3=O (stereo partly specified) |
| – | – | 34.4 (≈ 31100 µM) | > 50 | 0.001 (≈ 0.000905 µM) | 16 (≈ 14.5 µM) | 0.06 (≈ 0.0543 µM) | 99 | AUC(0-inf) [11]: 1000 ng·h/mL; half-life [12]: 10.7 h; Tmax [13]: 4.98 min; Cmax [14]: 300 ng/mL; Drug uptake [16]: Active | CO[C@H]1/C=C/O[C@@]2(C)Oc3c(C)c(O)c4c(c3C2=O)C2NC3(CCN(CC(C)C)CC3)NC2=C(NC(=O)/C(C)=C\C=C\[C@H](C)[C@H](OC(=O)CN(C)C(=O)CNC(=O)[C@@H](N)CCCCN)[C@@H](C)[C@@H](O)[C@@H](C)[C@H](OC(C)=O)[C@@H]1C)C4=O (stereo partly specified) |
